Data set [1] has as its system NCI-H292. Briefly: Cellular uptake in human NCI-H292 cells assessed as compound retention at 3 to 20 uM incubated for 3 hrs followed by drug washout measured after 3 hrs by LC-MS/MS analysis relative to initial drug accumulation. The class given is ADME, cell-based. The settings on record: nci-h292, 3 h. In outline: (§1)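 Cells loaded 3 h with 3-20 μM macrolide, then incubated 3 h in drug-free medium. Intracellular drug measured by LC-MS/MS before and after washout. Retention given as percentage of initially accumulated compound remaining in cells after washout.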

The nature of data set [2]: Cellular uptake in human T lymphocytes assessed as compound retention at 3 to 20 uM incubated for 3 hrs followed by drug washout measured after 3 hrs by LC-MS/MS analysis relative to initial drug accumulation. The class given is ADME, cell-based. The settings on record: t-cell. In short, it runs like this:
as §1

Data set [3] is described as follows: Cellular uptake in human MDM assessed as compound retention at 3 to 20 uM incubated for 3 hrs followed by drug washout measured after 3 hrs by LC-MS/MS analysis relative to initial drug accumulation. In kind it is ADME. In outline:
as §1

The nature of data set [4]: Cellular uptake in normal human lung fibroblasts assessed as compound retention at 3 to 20 uM incubated for 3 hrs followed by drug washout measured after 3 hrs by LC-MS/MS analysis relative to initial drug accumulation. The class given is ADME. In outline:
as §1

The nature of data set [5]: Cellular uptake in human BSMC assessed as compound retention at 3 to 20 uM incubated for 3 hrs followed by drug washout measured after 3 hrs by LC-MS/MS analysis relative to initial drug accumulation. In kind it is ADME. In outline: as §1
A short description of data set [6]: Cellular uptake in human PMNC assessed as compound retention at 3 to 20 uM incubated for 3 hrs followed by drug washout measured after 3 hrs by LC-MS/MS analysis relative to initial drug accumulation. The class given is ADME. In outline: as §1
In data set [7] the test system is NCI-H292. The experiment in a line: Cellular uptake in human […] cells at 3 to 20 uM after 3 hrs by LC-MS/MS analysis relative to azithromycin. The settings on record: nci-h292, 3 h. The class given is ADME, cell-based. In outline: (§2)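 Cells (primary human BSMC, MDM, NHBE, PMN, T-lymphocytes, NHLF, or NCI-H292 lung carcinoma line) incubated 3 h with 3-20 μM macrolide; extracellular drug removed (PMNs washed through silicone oil, NCI-H292 washed with ice-cold PBS). Intracellular drug quantified by LC-MS/MS; accumulation expressed as % of azithromycin accumulation measured in the same experiment. Azithromycin reference run at 10 μM, normalized to total protein.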

Data set [8] in a line: Cellular uptake in human T lymphocytes at 3 to 20 uM after 3 hrs by LC-MS/MS analysis relative to azithromycin. The class given is ADME, cell-based. The settings on record: t-cell. In short, it runs like this: as §2
Data set [9] can be described thus: Cellular uptake in human MDM at 3 to 20 uM after 3 hrs by LC-MS/MS analysis relative to azithromycin. In kind it is ADME. In outline:
as §2

The nature of data set [10]: Cellular uptake in normal human lung fibroblast at 3 to 20 uM after 3 hrs by LC-MS/MS analysis relative to azithromycin. The class given is ADME. In outline:
as §2

Data set [11] is described as follows: Cellular uptake in human BSMC at 3 to 20 uM after 3 hrs by LC-MS/MS analysis relative to azithromycin. In kind it is ADME. In outline: as §2
The nature of data set [12]: Cellular uptake in human NHBE at 3 to 20 uM after 3 hrs by LC-MS/MS analysis relative to azithromycin. In kind it is ADME. In short, it runs like this: as §2
A short description of data set [13]: Cellular uptake in human PMNC at 3 to 20 uM after 3 hrs by LC-MS/MS analysis relative to azithromycin. The class given is ADME. In short, it runs like this: as §2
Data set [14] can be described thus: Cellular uptake in human NHBE assessed as compound retention at 3 to 20 uM incubated for 3 hrs followed by drug washout measured after 3 hrs by LC-MS/MS analysis relative to initial drug accumulation. The class given is ADME. In short, it runs like this: as §1

Drug uptake data for eight compounds are collected here from ChEMBL document CHEMBL2177068, “Modeling cellular pharmacokinetics of 14- and 15-membered macrolides with physicochemical properties” (J Med Chem, 2011).

Each structure is given as a SMILES string.

Turning to `CC[C@H]1OC(=O)[C@H](C)[C@@H](O[C@H]2C[C@@](C)(OC)[C@@H](OC(=O)CN(CC)CC)[C@H](C)O2)[C@H](C)[C@@H](O[C@@H]2O[C@H](C)C[C@H](N(C)C)[C@H]2O)[C@](C)(OC)C[C@@H](C)C(=O)N[C@H](C)[C@@H](O)[C@]1(C)O`, the Drug uptake in the data set with NCI-H292 [1] is 48%; in [2], 6%; in data set [3], 56%; in data set [4], 63%; in data set [5], 27%; in data set [6] it was 74%. In addition, the Drug uptake amounted to 121% with NCI-H292 [7]; 41% in [8]; 148% in data set [9]; 256% in data set [10]; 83% in [11]; 101% in data set [12]. Moreover, the results for the Drug uptake in [13] and in data set [14] were 118% and 33%, respectively.

For `CC[C@H]1OC(=O)[C@H](C)[C@@H](O[C@H]2C[C@@](C)(OC)[C@@H](O)[C@H](C)O2)[C@H](C)[C@@H](O[C@@H]2O[C@H](C)C[C@H](N(C)C)[C@H]2O)[C@](C)(OC)C[C@@H](C)C(=O)[C@H](C)[C@@H](O)[C@]1(C)O` [CLARITHROMYCIN], the Drug uptake with NCI-H292 [1] was 1%; in [2], 2%; in data set [3], 4%; in [4], 1%; in data set [5], 1%; in data set [6] it was 2%. The Drug uptake was determined as 35% in the data set with NCI-H292 [7]; 16% in data set [8]; 66% in data set [9]; 127% in data set [10]; 36% in data set [11]; 25% in data set [12]. Besides, the Drug uptake in [13] amounted to 36%; in data set [14] it was 0%.

As for `CC[C@H]1OC(=O)[C@H](C)[C@@H](O)[C@H](C)[C@@H](O)[C@](C)(O)C[C@@H](C)CN(C)[C@H](C)[C@@H](O)[C@]1(C)O` [AZITHROMYCIN AGLYCONE], the Drug uptake in the data set on NCI-H292 [1] is given as 0%; in data set [2], 1%; in [3] it was 3%; in data set [4], 0%; in data set [5], 0%; in data set [6] it was 0%. In addition, the Drug uptake was 13% in the data set with NCI-H292 [7]; 5% in [8]; 28% in [9]; 54% in [10]; 9% in [11]; 8% in [12]. Also, the values for the Drug uptake in data set [13] and in data set [14] were 17% and 0%, respectively.

As to `CCCCCCCC(=O)NCCCN(C)[C@H]1C[C@@H](C)O[C@@H](O[C@@H]2[C@@H](C)[C@H](O[C@H]3C[C@@](C)(OC)[C@@H](O)[C@H](C)O3)[C@@H](C)C(=O)O[C@H](CC)[C@@](C)(O)[C@H](O)[C@@H](C)N(C)C[C@H](C)C[C@@]2(C)O)[C@@H]1O`, the Drug uptake in the data set with NCI-H292 [1] is on record as 51%; in data set [2], 19%; in [3] it was 100%; in data set [4], 78%; in data set [5], 47%; in [6], 85%. In addition, the Drug uptake with NCI-H292 [7] is given as 457%; in data set [8] it was 460%; in [9], 1235%; in [10] it was 1699%; in data set [11], 598%; in data set [12], 422%. Besides, the Drug uptake amounted to 663% in data set [13] and 57% in data set [14].

`CC[C@H]1OC(=O)[C@H](C)[C@@H](O[C@H]2C[C@@](C)(OC)[C@@H](O)[C@H](C)O2)[C@H](C)[C@@H](O[C@@H]2O[C@H](C)C[C@H](N(C)C)[C@H]2O)[C@](C)(O)C[C@@H](C)CN(C)[C@H](C)[C@@H](O)[C@]1(C)O` [AZITHROMYCIN]: the Drug uptake with NCI-H292 [1] is 77%; in data set [2], 38%; in [3] it was 93%; in data set [4], 80%; in data set [5] it was 54%; in data set [6], 79%. Also, the Drug uptake (in the data set with NCI-H292 [7]; in [8]; in data set [9]; in data set [10]; in [11]; in data set [12]) was 100% in each case. Besides, the Drug uptake is 100% in data set [13] and 63% in [14].

With `CCCCCCCC(=O)NCCCN1C[C@H](C)C[C@@](C)(O)[C@H](O[C@@H]2O[C@H](C)C[C@H](N(C)C)[C@H]2O)[C@@H](C)[C@H](O[C@H]2C[C@@](C)(OC)[C@@H](O)[C@H](C)O2)[C@@H](C)C(=O)O[C@H](CC)[C@@](C)(O)[C@H](O)[C@H]1C`, the Drug uptake came to 69% in the data set with NCI-H292 [1]; 30% in data set [2]; 83% in data set [3]; 84% in data set [4]; 57% in data set [5]; 77% in data set [6]. The Drug uptake is listed as 207% in the data set with NCI-H292 [7]; 127% in data set [8]; 120% in data set [9]; 122% in data set [10]; 111% in data set [11]; 135% in [12]. Also, the Drug uptake worked out at 146% in data set [13] and 71% in data set [14].

As to `CC[C@H]1OC(=O)[C@H](C)[C@@H](O[C@H]2C[C@@](C)(OC)[C@@H](O)[C@H](C)O2)[C@H](C)[C@@H](O[C@@H]2O[C@H](C)C[C@H](N(C)C)[C@H]2O)[C@](C)(OC)C[C@@H](C)C(=O)N[C@H](C)[C@@H](O)[C@]1(C)O`, the Drug uptake in the data set with NCI-H292 [1] is on record as 23%; in [2] it was 2%; in data set [3], 8%; in data set [4], 35%; in [5] it was 0%; in data set [6], 37%. Besides, the Drug uptake in the data set with NCI-H292 [7] came out at 10%; in data set [8], 5%; in data set [9], 11%; in data set [10], 9%; in data set [11], 5%; in [12] it was 11%. Further, the Drug uptake in [13] is listed as 13%; in data set [14] it was 16%.

For the compound `CC[C@H]1OC(=O)[C@H](C)[C@@H](O)[C@H](C)[C@@H](O[C@@H]2O[C@H](C)C[C@H](N(C)C)[C@H]2O)[C@](C)(O)C[C@@H](C)CN(C)[C@H](C)[C@@H](O)[C@]1(C)O` [DESCLADINOSYL AZITHROMYCIN], the Drug uptake came to 77% in the data set with NCI-H292 [1]; 46% in data set [2]; 81% in data set [3]; 70% in data set [4]; 63% in data set [5]; 68% in data set [6]. Moreover, the Drug uptake is 56% with NCI-H292 [7]; 52% in data set [8]; 79% in data set [9]; 52% in data set [10]; 75% in [11]; 52% in data set [12]. In addition, the Drug uptake in data set [13] is given as 42%; in data set [14], 74%.
